Most compounds without a hit are left out; they make up all but 5.1% or so of the library.
STAT3 act: activators of IL-6 induced STAT3 signaling | U3A cells, IL-6 STAT3-luciferase reporter, luminescence; 100% = signal with IL-6 EC80 alone | activation (% of control), % at 5.6 µM | actives 0.91% (n = 190,000) | AID 871;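 active = activation above the screen-wide mean of compound activation plus 3 SD, cut at about 130% in these data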;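 note: 0% = background luminescence of wells with medium and substrate only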
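Material: STAT1-lacking human U3A cells, STAT3 luciferase reporter | Benchmarks: IL-6-only wells as 100% reference | Probe or stimulus: IL-6 (33 ng/mL) | Timing: Compound 1 h, then IL-6 6 h at 37 °C | Detection: Luminescence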
STAT3 blocker: inhibitors of IL-6 induced STAT3 signaling. U3A cells, IL-6 STAT3-luciferase reporter, luminescence; host cell line lacks STAT1. inhibition, % at 5.5 µM. actives 0.89% (n = 190,000). AID 862;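 active = inhibition above the mean inhibition across all screened compounds plus 3 SD, cut at about 44% in these data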;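 note: 0% = DMSO only wells and 100% = 100 µM nifuroxazide control wells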
STAT1 activator: increases IFN-gamma driven STAT1 reporter signal. NIH 3T3 STAT1-luciferase reporter, luminescence; 100% = IFN-gamma alone, no compound. activation (% of control), % at 5.5 µM. actives 2.6% (n = 200,000);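 active = activation above the screen-wide mean activation plus 3 SD, cut at about 130% in these data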;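 note: raw ratio to IFN-gamma control signal so 100% means no change and 0% no light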
APP 5'UTR act: APP 5'UTR luciferase reporter activation. AID 1276. actives 1% (n = 190,000). activation, % at 2 µM. SH-SY5Y APP 5'UTR luciferase reporter, luminescence; zero percent = DMSO vehicle wells;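 active = activation above a set limit, based on mean plus 3 SD of controls, cut at about 140% in these data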
STAT1 inh: inhibitors of IFN-gamma induced STAT1 signaling | NIH 3T3 STAT1-luciferase reporter, luminescence | inhibition, % at 5.5 µM | actives 0.35% (n = 200,000);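 active = inhibition above a set limit, the mean inhibition across all tested compounds plus 3 SD, cut at about 34% in these data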;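 note: 0% = IFN-gamma with DMSO and 100% = IFN-gamma with 300 µM nifuroxazide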
NF-kB neuron act: NF-kB expression increase, human neuronal cells; NF-kB reporter expression; hits give high values; fold change at 12.5 µM; actives 1.6% (n = 190,000); in the data active = fold change above about 3.3
* hit, by the source's call; . = no result shown.

SMILES	STAT3 act	STAT3 blocker	STAT1 activator	APP 5'UTR act	STAT1 inh	NF-kB neuron act
CC1=C/C(=N\OS(=O)(=O)c2ccccc2)C(C(C)C)=CC1=O	94	12	99	-96	1	5.9*
O=S(=O)(/N=C(/Nc1ccccc1)c1ccccc1O)c1ccccc1	94	10	100	13	-3	1.1
O=C(NCCC1=CCCCC1)NC1CCCCC1	100	0	144*	82	-48	4.5*
COc1cccc(Nc2nc(N)nc(-c3oc4ccccc4c3C)n2)c1	123	-24	134*	-76	-38	1.3
Cc1ccc(/C=N/Nc2cccc3cccnc23)c(O)c1	132	-27	104	93	-4	7.5*
Cc1ccc2c(c1)NC(=O)c1cccnc1N2	108	-5	139*	54	-44	2.9
Cn1c(=O)cc(OCC(=O)Nc2ccccn2)c2ccccc21	89	14	96	-16	5	1.3
Cc1cc(C)c[n+](-c2nc3ccccc3nc2C(=C=[N-])C#N)c1	101	4	97	3	5	4.4*
COC(=O)c1nn(-c2ccccc2)c(Sc2ccc(Br)cc2)c1/C=N/O	116	-7	97	-3	4	0.93
COc1cc(C(=O)Nc2ccc3c(c2)OCCO3)ccc1OC(F)F	109	-6	140*	75	-41	3.4*
CC[C@@H](C)C(NC(=O)OC(C)(C)C)c1cn([C@@H](CCC(=O)OC(C)(C)C)C(=O)N2CCN(C(=O)OC(C)(C)C)CC2)nn1 (stereo partly specified)	.	.	108	12	-7	0.64
O=C(N/C(=C\c1ccccc1)C(=O)N1CCN(CCO)CC1)c1ccccc1	96	7	95	16	5	0.9
C=CCOC(=O)/C(=C\C=C\c1ccccc1)NC(=O)c1ccccc1	102	0	106	-7	-6	1.2
COc1cccc(-c2nc3sc4c(c3c(=O)[nH]2)CCCCC4)c1	106	-6	110	184*	-11	1.8
CN1C(=O)/C(=C/C=C2\SCCN2C)N(C)C1=S	105	-5	132*	75	-34	5.3*
COc1ccc(Cc2nnc(NC(=O)Cn3cnc4c3c(=O)n(C)c(=O)n4C)s2)cc1	102	-1	105	6	-42	0.97
Cc1cccc(N(CC(=O)NCCC2=CCCCC2)S(C)(=O)=O)c1C	97	4	97	0	2	1.3
O=C(C1CC1)N1N=C(c2ccncc2)CC1(O)C(F)(F)F (stereo unspecified)	106	-5	91	1	10	1.2
Cc1cccc(N2C(=O)c3cccc(Oc4ccc(Cl)cc4)c3C2=O)c1	99	4	103	15	-3	1.2
CCc1cc2c(Sc3nc4ccccc4s3)ncnc2s1	178*	-80	142*	-21	-46	0.69
COc1ccc(CC2(CO)CCN(C(C)Cc3ccc(Cl)cc3)CC2)cc1 (stereo unspecified)	116	-13	100	9	-2	1
Cc1ccc2nc(CSc3nc(C)cc(C)c3C#N)[nH]c2c1	102	6	125	205*	-28	2.9
CSc1ccccc1C(=O)Nc1ccc2c(c1)OCCO2	98	0	104	12	-4	1.4
COc1ccc(C(=O)Nc2nc(C)c(C)s2)cc1OC	100	4	139*	104	-43	1.9
Clc1ccc2nc(CSCc3ccccc3)cn2c1	97	6	145*	139*	-50	1.2
SMILES	STAT3 act	STAT3 blocker	STAT1 activator	APP 5'UTR act	STAT1 inh	NF-kB neuron act
CC(=O)OCC(=O)[C@@]12OC3(CCCC3)O[C@@H]1C[C@H]1[C@@H]3CCC4=CC(=O)C=C[C@]4(C)[C@@]3(F)[C@@H](O)C[C@@]12C	103	-1	129*	60	-32	0.47
Cc1cc(-c2ccc(N3CCOCC3)cc2)nc2ccccc12	112	-15	130*	90	-33	2.9
COCC(=O)NNC(=O)c1ccccc1OC	135*	-38	99	6	2	1
CC(C)(C)NC(=O)C(c1ccc(O)cc1)N(C(=O)Cn1nnc(-c2ccc(F)cc2)n1)c1ccccc1F (stereo unspecified)	106	-5	114	-7	-14	0.91
O=C(Nc1ccc(Cl)cc1)c1ccc(OCC2CCCO2)cc1 (stereo unspecified)	89	16	137*	121	-40	2.4
CCOc1cc(/C=N/NC(=O)CNc2cccc(C)c2)ccc1OC(=O)c1ccccc1	115	-12	111	8	-12	0.87
COc1cc(OC)c(OC)cc1/C=C/c1cc(C(F)(F)F)[nH]c(=O)n1	94	11	92	-5	8	1
CC(=O)Nc1cc(C(=O)OCC(=O)c2ccc(Cl)cc2Cl)ccc1C	93	14	94	-5	7	0.91
CS(=O)(=O)Nc1ccccc1C(=O)Nc1ccc2c(c1)OCCO2	96	9	95	27	5	1
Cc1nnc(SCc2nc3ccccc3s2)n1N	141*	-50	134*	91	-37	1.6
Cn1cccc1C(=O)C(=O)Nc1ccccc1	79	28	121	145*	-23	5.9*
O=C(/C=C/c1ccccc1)c1ccc2c(c1)OCCCCO2	112	-10	140*	147*	-44	2.6
N/C(=N\OC(=O)c1cccs1)c1cccc(Br)c1	94	9	136*	60	-43	1.2
O/C(=C\c1nc2ccccc2nc1/C=C(\O)c1ccccc1)c1ccccc1	145*	-39	134*	83	-39	1.2
N/C(=N\OC(=O)c1cc(Cl)ccc1Cl)c1ccccn1	70	36	115	172*	-17	3
CC(C)CC(=O)c1c[nH]c(C(=O)N2CCN(Cc3ccccc3)CC2)c1	102	4	99	7	0	1
CC(C)CC(NC(N)=O)C(=O)Nc1ccc(Oc2ccccc2)cc1 (stereo unspecified)	104	4	102	3	-5	0.87
CCOC(=O)CC(=O)CSc1nc(-c2cccnc2)ccc1C#N	89	17	98	0	2	1.1
Cc1cccc(OCCN2C(=O)C(=O)c3cc(C)ccc32)c1	92	15	114	-93	-15	3.8*
O=C(CCS(=O)(=O)Cc1ccc(Cl)cc1)NCCc1ccccc1	105	0	106	-2	-9	1.2
CC(=O)Nc1ccc(Oc2ccc(-c3noc(C)n3)cc2)cc1	100	0	106	4	-1	1.2
COc1ccc(CCNC(=O)Nc2ccc3c(c2)OCO3)cc1OC	95	11	95	11	3	1.1
O=C(O)c1cccc(N/N=C/c2ccc(F)c(F)c2)c1	107	0	85	118	15	1
Cc1ccc(O)c(NC(=O)c2noc3c2CCCCC3)c1	107	-7	115	212*	-18	9.8*

Screening data: PubChem, several laboratories
